Blank lines part the entries; values can stand above or below the compound they belong to.
What was measured:
Histamine H3 receptor [1] = biological target: T1, Histamine H3 receptor (Homo sapiens, UniProt Q9Y5N1); assay: Displacement of [3H]UR-P1294 from human H3R receptor expressed in HEK293 cells by radioligand competition binding assay; type: cell-based
Histamine H3 receptor [2] = biological target: T1, Histamine H3 receptor; assay: Binding affinity in Nluc-hH3R assessed in HEK293 cells by NanoBRET binding assay; type: cell-based
Outline: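 Saturation NanoBRET binding of the fluorescent ligand at live HEK293 cells stably expressing NLuc-hH3R; acceptor/donor BRET ratio; pKd from saturation isotherm; three independent experiments, each in duplicate.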

Histamine H3 receptor [3] = biological target: T1, Histamine H3 receptor; assay: Binding affinity in Nluc-hH3R assessed in HEK293T cells by NanoBRET binding assay; type: cell-based
Histamine H3 receptor [4] = biological target: T1, Histamine H3 receptor; assay: Binding affinity in Nluc-hH3R assessed as association time constant receptor saturated after 15 mins by NanoBRET binding assay
Histamine H3 receptor [5] = biological target: T1, Histamine H3 receptor; assay: Binding affinity in Nluc-hH3R assessed as dissociation time constant by NanoBRET binding assay
Histamine H2 receptor = Histamine H2 receptor (Homo sapiens, UniProt P25021); assay: Displacement of [3H]UR-DE25 from human H2R receptor expressed in HEK293 cells by radioligand competition binding assay; type: cell-based
Chain of Histamine H2 receptor (P25021 whole entry): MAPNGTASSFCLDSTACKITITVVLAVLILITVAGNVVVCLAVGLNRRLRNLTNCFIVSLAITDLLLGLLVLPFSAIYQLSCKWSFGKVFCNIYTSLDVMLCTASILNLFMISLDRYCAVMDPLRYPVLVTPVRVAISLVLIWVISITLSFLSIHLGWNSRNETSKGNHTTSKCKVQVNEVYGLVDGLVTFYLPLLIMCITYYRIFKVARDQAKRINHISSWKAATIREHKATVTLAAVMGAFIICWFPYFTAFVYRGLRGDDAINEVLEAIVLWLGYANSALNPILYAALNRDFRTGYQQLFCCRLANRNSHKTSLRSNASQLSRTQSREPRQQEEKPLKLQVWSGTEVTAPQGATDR

Histamine H3 receptor [6] = biological target: T1, Histamine H3 receptor; assay: Inhibition of human H3R expressed in HEK293-A cells assessed as inhibition of imetit-induced Gi2 activation by BRET assay; type: cell-based
Histamine H3 receptor [7] = biological target: T1, Histamine H3 receptor; assay: Binding affinity in human H3R as assessed as dissociation time constant using confocal microscopy relative to control
Homo sapiens [8] = organism: Homo sapiens; assay: Selectivity ratio of Ki for human H4 receptor to Ki for human H3 receptor
Histamine H3 receptor [9] = biological target: T1, Histamine H3 receptor; assay: Binding affinity to human H3R expressed in HEK293 cells by flow cytometric analysis; type: cell-based
Histamine H3 receptor [10] = biological target: T1, Histamine H3 receptor; assay: Binding affinity in human H3R assessed as association time constant by confocal microscopy
Histamine H4 receptor = Histamine H4 receptor (Homo sapiens, UniProt Q9H3N8); assay: Displacement of [3H]histamine from human H4R receptor expressed in HEK293 cells by radioligand competition binding assay; type: cell-based
Histamine H3 receptor [11] = biological target: T1, Histamine H3 receptor; assay: Binding affinity in human H3 receptor expressed in HEK293 cells by confocal microscopy; type: cell-based
Histamine H3 receptor [12] = biological target: T1, Histamine H3 receptor; assay: Binding affinity in human H3R assessed as association rate constant using confocal microscopy
Histamine H3 receptor [13] = biological target: T1, Histamine H3 receptor; assay: Binding affinity to human H3 receptor assessed as labeling efficiency by measuring dual color acquisition at 3 nM by microscopy based TIRF assay
Histamine H3 receptor [14] = biological target: T1, Histamine H3 receptor; assay: Binding affinity in Nluc-hH3R assessed as association rate constant by NanoBRET binding assay
Homo sapiens [15] = organism: Homo sapiens; assay: Selectivity ratio of Ki for human H2 receptor to Ki for human H3 receptor
Histamine H1 receptor = Histamine H1 receptor (Homo sapiens, UniProt P35367); assay: Displacement of [3H]mepyramine from human H1R receptor expressed in HEK293 cells by radioligand competition binding assay; type: cell-based
Chain of Histamine H1 receptor (P35367 whole entry): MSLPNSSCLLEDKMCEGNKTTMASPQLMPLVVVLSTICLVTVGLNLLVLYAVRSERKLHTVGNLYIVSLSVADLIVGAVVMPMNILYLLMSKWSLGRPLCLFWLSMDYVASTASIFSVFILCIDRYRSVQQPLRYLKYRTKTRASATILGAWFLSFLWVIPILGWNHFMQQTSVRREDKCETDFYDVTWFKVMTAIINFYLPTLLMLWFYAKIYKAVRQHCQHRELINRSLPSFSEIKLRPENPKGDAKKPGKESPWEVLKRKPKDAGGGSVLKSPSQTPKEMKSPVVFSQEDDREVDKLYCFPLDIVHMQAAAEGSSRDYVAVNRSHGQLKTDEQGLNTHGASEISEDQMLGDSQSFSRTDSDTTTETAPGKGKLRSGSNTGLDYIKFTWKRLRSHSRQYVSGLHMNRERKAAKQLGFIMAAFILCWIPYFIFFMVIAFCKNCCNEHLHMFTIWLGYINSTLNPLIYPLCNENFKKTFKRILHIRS

Homo sapiens [16] = organism: Homo sapiens; assay: Selectivity ratio of Ki for human H1 receptor to Ki for human H3 receptor

T1 sequence (Q9Y5N1 whole entry): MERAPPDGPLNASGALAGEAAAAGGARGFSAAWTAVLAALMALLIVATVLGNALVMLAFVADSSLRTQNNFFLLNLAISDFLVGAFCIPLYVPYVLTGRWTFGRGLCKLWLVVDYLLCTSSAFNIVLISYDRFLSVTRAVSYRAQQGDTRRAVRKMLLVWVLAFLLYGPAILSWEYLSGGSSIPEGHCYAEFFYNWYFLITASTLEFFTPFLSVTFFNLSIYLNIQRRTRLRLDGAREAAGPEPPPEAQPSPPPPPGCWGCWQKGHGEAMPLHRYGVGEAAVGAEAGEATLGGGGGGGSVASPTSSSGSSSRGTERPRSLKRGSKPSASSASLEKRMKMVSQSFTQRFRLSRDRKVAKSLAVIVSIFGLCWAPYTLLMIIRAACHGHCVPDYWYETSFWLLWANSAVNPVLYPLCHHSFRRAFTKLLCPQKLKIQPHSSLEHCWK

Compound: N=C(N)SCCc1cnc[nH]1 [IMETIT]
- Ki (Histamine H3 receptor [2]): 12.6 nM
- Ki (Histamine H3 receptor [3]): 5.01 nM

Compound: CN(C)c1ccc2c(-c3ccc(C(=O)NCCOCCOCCOCCNC(=O)C4CCN(Cc5ccc(OCCCN6CCCCC6)cc5)CC4)cc3C(=O)[O-])c3ccc(=[N+](C)C)cc-3oc2c1
- TIME (Histamine H3 receptor [4]): 0.0328 h
- TIME (Histamine H3 receptor [5]): 0.107 h
- Kd (Histamine H3 receptor [2]): 0.158 nM
- Ki (Histamine H2 receptor): > 100000 nM
- pKb (Histamine H3 receptor [6]): 9.04
- TIME (Histamine H3 receptor [7]): 0.0583 h
- Ratio Ki (Homo sapiens [8]): > 100000
- Kd (Histamine H3 receptor [9]): 0.195 nM
- TIME (Histamine H3 receptor [10]): 0.008 h
- Ki (Histamine H4 receptor): > 100000 nM
- Activity (Histamine H3 receptor [11]): 2.13 min⁻¹
- Activity (Histamine H3 receptor [12]): 0.37 min⁻¹ nM⁻¹
- Activity (Histamine H3 receptor [13]): 96.1%
- Activity (Histamine H3 receptor [14]): 0.71 min⁻¹ nM⁻¹
- Ratio Ki (Homo sapiens [15]): > 100000
- Ki (Histamine H1 receptor): > 100000 nM
- Ki (Histamine H3 receptor [1]): 0.302 nM
- Ratio Ki (Homo sapiens [16]): > 100000

Compound: CCN1CCN(C(=O)c2ccc(-c3nc4ccccc4s3)s2)CC1
- Ki (Histamine H3 receptor [2]): 19.5 nM
- Ki (Histamine H3 receptor [3]): 19.5 nM

Continued, values first:

- Ki (Histamine H3 receptor [1]): 0.398 nM
Compound: NCCOCCOCCOCCNC(=O)C1CCN(Cc2ccc(OCCCN3CCCCC3)cc2)CC1

- Ki (Histamine H3 receptor [1]): 1.58 nM
Compound: O=C(O)C1CCN(Cc2ccc(OCCCN3CCCCC3)cc2)CC1

- Ki (Histamine H3 receptor [1]): 0.275 nM
Compound: CCOC(=O)C1CCN(Cc2ccc(OCCCN3CCCCC3)cc2)CC1

Reference: ChEMBL document CHEMBL5053495, “A Versatile Sub-Nanomolar Fluorescent Ligand Enables NanoBRET Binding Studies and Single-Molecule Microscopy at the Histamine H3 Receptor” (J Med Chem, 2021)
